Assay results: PubChem BioAssay AID743208 (The Scripps Research Institute Molecular Screening Center, 2013)
Out of some 2,100 compounds screened, about 30 (1%) were called active.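 The calls were made as follows: active = inhibition above about 20% chosen separately for each screening run (limit read from the data); inactive = the rest.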 A selection follows.

Target: Disintegrin and metalloproteinase domain-containing protein 10 (Homo sapiens) (UniProt O14672)
Experiment: human ADAM10 inhibitors, confirmation, biochemical, QFRET, triplicate (AID 743208);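 also: 0% = DMSO wells and 100% = marimastat wells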
Conditions: ADAM10 QFRET peptide cleavage, EDANS fluorescence; at 6.95 µM; active compounds read high
In short: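 Material: ADAM10 enzyme, FRET peptide substrate | Technique: Fluorescence of cleaved EDANS peptide, excitation 359 nm, emission 460 nm | Evaluation: % inhibition relative to DMSO and marimastat wells | Repeats: Triplicate per compound | Times: 30 min preincubation and 3 h reaction at 25 °C | Benchmarks: DMSO low control, 1 µM marimastat high control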

Disintegrin and metalloproteinase domain-containing protein 10 (Homo sapiens), sequence (O14672 214-748 limits assumed): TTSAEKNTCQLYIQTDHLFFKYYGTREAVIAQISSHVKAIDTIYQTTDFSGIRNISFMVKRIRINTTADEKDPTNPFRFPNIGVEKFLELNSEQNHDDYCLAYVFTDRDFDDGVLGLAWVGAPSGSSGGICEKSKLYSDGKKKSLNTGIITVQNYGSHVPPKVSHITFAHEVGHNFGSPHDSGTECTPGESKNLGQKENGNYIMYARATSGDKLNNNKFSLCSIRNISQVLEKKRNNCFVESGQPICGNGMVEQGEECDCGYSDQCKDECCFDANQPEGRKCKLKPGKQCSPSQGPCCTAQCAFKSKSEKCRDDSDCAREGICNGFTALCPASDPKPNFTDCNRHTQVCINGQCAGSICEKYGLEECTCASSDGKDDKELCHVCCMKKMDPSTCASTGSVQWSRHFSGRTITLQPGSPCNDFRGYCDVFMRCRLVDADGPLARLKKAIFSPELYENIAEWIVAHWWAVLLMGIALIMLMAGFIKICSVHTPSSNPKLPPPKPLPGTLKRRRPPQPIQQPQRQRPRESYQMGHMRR

inhibition, inactive:
COc1cc(Cl)c(S(=O)(=O)N2CCN(Cc3ccc4c(c3)OCO4)CC2)cc1Cl 3.51%
O=C(/C=C/c1ccc(F)cc1)NC(=S)NNC(=O)c1cccnc1 0.49%
O=C(CC(O)(C(F)(F)F)C(F)(F)F)Nc1ccc(Cl)c(Cl)c1 2.03%
CCOc1ccc(N2C(=O)CC(N(CCc3ccc(OC)c(OC)c3)C(=S)Nc3ccccc3)C2=O)cc1 (stereo unspecified) 0.13%
CC(C)(C)OC(=O)CNC(=O)c1[nH]cnc1C(=O)N[C@@H](Cc1ccccc1)C(=O)OCc1ccccc1 6.97%
COc1cccc(C2CC(c3ccccc3)=NN2S(=O)(=O)c2ccccc2)c1OC (stereo unspecified) 4.77%
Cc1cc(C)cc(NC(=S)NCCc2c[nH]c3ccccc23)c1 2.41%
COc1ccc(NS(=O)(=O)c2ccc(C)c(C(=O)NNC(=O)c3csc(N4CCOCC4)n3)c2)cc1 2.95%
CCC1(C)Cc2c(sc3nnn(CC(=O)Nc4ccc(Cl)cc4)c(=O)c23)CO1 (stereo unspecified) 6.24%
O=C(CSC1=NCCS1)Nc1nc(-c2ccccc2)cs1 0.24%
COc1ccc(C(N)c2csc(NC(=O)Nc3cccc(C(F)(F)F)c3)n2)cc1 (stereo unspecified) 3.14%
O=C1NC(Nc2nc3ccccc3s2)(C(F)(F)F)C(=O)N1C1CCCCC1 (stereo unspecified) 3.12%
Cc1cc(C)cc(NC(=O)CSCc2cnn(-c3ccccc3)c2-n2cccc2)c1 7.84%
Cc1ccc(OCc2nnc(SC/C=C/c3ccccc3)n2Cc2ccco2)cc1 5.61%
CC(C)(C)N1C(=O)[C@H]2[C@@H](c3ccc(Br)cc3)N3C(=O)N(c4cccc(Cl)c4)C(=O)[C@@]3(C)[C@H]2C1=O 2.62%
O=C(Nc1cccc(S(=O)(=O)Nc2ccc(Cl)cc2)c1)c1ccc2c(c1)OCCO2 8.03%
O=C(NCc1ccccc1)c1onc(CSc2nc3ccccc3[nH]2)c1C(=O)NCc1ccccc1 5.46%
CC(C)Oc1ccc(CC(=O)NNC(=S)Nc2ccc(Br)cc2)cc1 3.54%
COC(=O)C1NN=C(C(=O)c2ccc(Br)cc2)C1c1cccc(Br)c1 (stereo unspecified) 3.07%
COc1ccc(C(=O)NNC(=S)NC(=O)c2ccccc2)cc1 0.52%
COc1ccc([C@H]2CC(=O)C=C(c3ccc(OC(F)(F)F)cc3)C2)cc1OC 1.68%
COc1cc(/C=C2/SC(=S)N(Cc3ccccc3)C2=O)cc(OC)c1O 7.56%
O=C(Oc1cccc(N2C(=O)C3C4c5ccccc5C(c5ccccc54)C3C2=O)c1)c1ccco1 (stereo unspecified) 3.26%
CC1(C)C=Cc2c(ccc3c2OC[C@@H](c2ccc(O)cc2O)C3)O1 9.96%
CCOc1cc(/C=N/NC(=O)c2cc(-c3ccccc3)nc3ccccc23)ccc1O 9.93%
C=C(C)COc1ccc(-c2n[nH]c(C)c2-c2ccccc2)c(O)c1 5.81%
Cc1cccc(CCNS(=O)(=O)c2ccc(S(=O)(=O)NC3CCCC3)cc2)c1 0.65%
Cc1ccccc1-n1c(SCC(=O)Nc2cccc3ccccc23)nc(O)cc1=O -0.12%
COc1ccccc1CC1(C)C(=O)Nc2ccc(OC(F)(F)F)cc21 (stereo unspecified) 0.74%
O=C(OCc1ccc(-c2ccccc2)cc1)c1cccc(O)c1 12.8%
O=S(=O)(c1cccc(S(=O)(=O)N2CCC(n3nnc4ccccc43)CC2)c1)N1CCCCC1 0.35%
COc1cccc(NC(=O)CN2CCN(c3nc(-c4cccc(OC)c4)cs3)CC2)c1 8.73%
C=CCC[C@@H](Cc1ccc(F)cc1)C(=O)O[C@H](CNC(=O)[C@H](CC=C)CC(=O)N(CCO)Cc1ccccc1)c1ccccc1 11.4%
COc1cccc(NC(=O)C2C(c3ccccc3)C2(Cl)Cl)c1 (stereo unspecified) 5.98%
CCOc1cc(NC(=O)c2ccccc2C(=O)O)c(OCC)cc1NC(=O)c1ccccc1F 3.74%
O=C(Cc1ccc(Cl)c(Cl)c1)Nc1ccc(SC(F)F)cc1 7.73%
COc1cccc(CC2(CO)CCCN(Cc3ccc(OC(F)F)cc3)C2)c1 (stereo unspecified) -1.93%
Cc1cc(O)ccc1-c1cc(C(=O)NCc2cc(C(F)(F)F)cc(C(F)(F)F)c2)[nH]n1 1.37%
Cn1nc(C(F)(F)F)c(C(=O)Nc2cccc(C(F)(F)F)c2)c1SCc1ccc(Cl)cc1 7.28%
CCC(C)(C)c1ccc(Oc2ccc(NC(=O)COC(=O)C3=COCCO3)cc2)cc1 9.01%
Cc1[nH]c2ccccc2c1C(=O)COC(=O)c1c(-c2ccccc2)noc1C 3.43%
Cn1c(CNc2nc(-c3ccccc3)cs2)nnc1SCC(=O)c1ccccc1 0.21%
COc1cc(/C=N/n2c(C)n[nH]c2=S)ccc1OCc1ccccc1 -0.86%
COc1ccc(C(CCN(Cc2ccc(OC)c(OC)c2)C(=O)CCl)c2ccccc2)cc1 (stereo unspecified) 2.71%
O=S(=O)(c1ccccc1)N(Cc1cccc(F)c1)c1ccccc1 3.92%
Cc1ccc(N(NC(=O)C(C)(C)O)C(=O)c2ccccc2)cc1C 0.68%
Cc1ccc(C)c(NC(=S)NNC(=O)c2csc(C)c2)c1 3.38%
Cc1ccc(/C=N/NC(=O)CSc2nc3ccccc3o2)cc1 0.27%
COc1ccc(OCCCn2cccc2/C=C2/C(=N)N3OC(C)=CC3=NC2=O)cc1 1.45%
COc1ccc(C(=O)NN2C(=O)C3C(c4ccccc4)C=CC(c4ccccc4)C3C2=O)cc1 (stereo unspecified) 6.22%
COc1ccc(S(=O)(=O)N2CCN(C(C)C(=O)Nc3ccc(C(C)C)cc3)CC2)cc1 (stereo unspecified) 4.39%
COc1ccc(C2CC(c3ccccc3)=NN2C(=O)COC(=O)COc2ccccc2)cc1 (stereo unspecified) 8.14%
O=C(CSCc1ccc(Br)cc1)Nc1ccc(S(=O)(=O)N2CCCCCC2)cc1 7.76%
Cc1cnc(C(=O)OCc2c(C)cc(C(C)(C)C)cc2C)cn1 0.57%
Cc1cc(Nc2ccccc2)n(C(=O)c2ccc(N)cc2)n1 2.25%
CCCCCc1c(-c2ccc(OC)c(OC)c2)ncn1CCc1ccccc1OC 5.03%
O=C(CC1SC(=Nc2ccccc2)N(Cc2ccccn2)C1=O)Nc1cccc(Cl)c1 (stereo unspecified) 7.51%
CC(C)(C)c1ccc(S(=O)(=O)NCC2CCN(C(=O)C(=O)c3cc4ccccc4o3)CC2)cc1 6.76%
CCCC(=O)n1nc(NCc2ccc(OC)cc2)nc1NCc1ccc(OC)cc1 9.12%
O=C1[C@H]2[C@@H](c3ccc(F)cc3)N3C(=O)N(c4ccc(C(F)(F)F)cc4)C(=O)[C@@]3(Cc3ccccc3)[C@H]2C(=O)N1C1CCCCC1 8.51%
CN(C)S(=O)(=O)c1cccc(NC(=O)COC(=O)C2(c3ccccc3F)CCCC2)c1 2.23%
O=C(NC(Cc1c[nH]c2ccccc12)C(=O)N/N=C/c1ccc(Br)cc1)c1cccs1 (stereo unspecified) 9.54%
S=c1[nH]cc(-c2ccc(Cl)cc2)n1-c1ccccc1 1.28%
COC(=O)[C@@]12C[C@@H](CC(=O)NCCCCc3ccccc3)C(=O)N(CCc3ccc(OC)c(OC)c3)C1=CCC(C)(C)C2 5.78%
O=C(COC(=O)CCCSc1nc2ccccc2[nH]1)Nc1ccc(Oc2ccccc2)cc1 10.7%
COc1ccc([C@@H]2[C@@H]3C(=O)N(C(C)(C)C)C(=O)[C@@H]3[C@]3(Cc4ccccc4)C(=O)N(c4cccc(Br)c4)C(=O)N23)cc1 5.88%
CC1(Cc2cccc(C#N)c2)C(=O)Nc2ccc(-c3cccc(C(F)(F)F)c3)cc21 (stereo unspecified) 10.6%
Cc1ccc(NC(=O)c2nc[nH]c2C(=O)N[C@@H](CCCCNC(=O)OC(C)(C)C)C(=O)OC(C)(C)C)cc1 11.2%
O=Cc1cn(CCOc2ccc(F)cc2)c2ccccc12 2.15%
CCOc1ccc(Nc2oc(Cc3ccccc3)nc2C#N)cc1 1.49%
N/C(Cc1ccc([N+](=O)[O-])cc1)=N\OC(=O)COc1ccc2ccccc2c1 3.81%
CC(C)(C)OC(=O)N1CCC(NC(=O)c2[nH]cnc2C(=O)N[C@@H](Cc2ccccc2)C(=O)OCc2ccccc2)CC1 9.68%
Cc1cc(C)cc(NS(=O)(=O)c2ccc(Oc3ncc(C(F)(F)F)cc3Cl)cc2)c1 10.8%
Cc1ccc(S(=O)(=O)N2CCN(C(=O)COC(=O)c3c(C)cc(C)cc3C)CC2)c(C)c1 5.29%
Cc1ccc(S(=O)(=O)N(CC(=O)Nc2cccnc2)c2ccc(Br)cc2)cc1 2.78%
COc1ccc(Cl)cc1NC(=O)CN(C)C(=O)CCCc1c[nH]c2ccccc12 3.45%
O=C(NCCc1ccc(Cl)cc1Cl)c1cc([N+](=O)[O-])c[nH]c1=O 0%
C=CC[C@H](CC(=O)N(CCO)Cc1ccccc1)C(=O)N[C@@H](COC(=O)[C@@H](CC=C)Cc1ccc(F)cc1)Cc1ccccc1 8.13%
COc1cc(C2CC(=O)N3CN(Cc4ccccc4)CSC3=C2C#N)ccc1OCc1ccccc1 (stereo unspecified) 5.28%
CC(N=Cc1nc(-c2ccccc2)oc1O)c1ccccc1 (stereo unspecified) 2.54%
C=CCC[C@@H](Cc1ccc(F)cc1)C(=O)OC[C@H](Cc1c[nH]c2ccccc12)NC(=O)[C@@H](CC=C)CC(=O)N(CCO)Cc1ccccc1 10.1%
COc1ccc(Cl)cc1NC(=O)COC(=O)C(CC(C)C)N1C(=O)C2CC=CCC2C1=O (stereo unspecified) 2.32%
Cc1cccc(C2c3[nH]c4ccccc4c3CCN2C(=O)c2cc(-c3cccn3C)n[nH]2)n1 (stereo unspecified) 6.14%
N#Cc1nc(Cc2cccc3ccccc23)oc1NCc1ccc2c(c1)OCO2 6.72%
C#CCN(C[C@H]1[C@H](OC(=O)NC2CCCC2)[C@H](OC(=O)NC2CCCC2)C[C@H]2C(=O)N(c3ccccc3)C(=O)[C@@H]12)S(=O)(=O)c1ccc(C)cc1 2.92%
Cc1ccc(NS(=O)(=O)c2ccc(C)c(NC(=O)COc3ccc4ccccc4c3)c2)c(C)c1 9.74%
O=C(CNC(=O)c1ccc(Cl)cc1Cl)NCC(=O)Nc1ccccc1N1CCOCC1 0.46%
CCOc1ccc(Br)cc1S(=O)(=O)Nc1ccc(C(=O)OC(C)C(=O)N(C)c2ccccc2)cc1 (stereo unspecified) 9.44%
CCC(C(=O)OCC(=O)Nc1ccccc1-c1ccccc1)c1ccccc1 (stereo unspecified) 2.14%
Cc1csc(NC(=S)Nc2cccc(Cl)c2)n1 7.9%
CC(C)Oc1cc(F)ccc1-c1cc(C(=O)Nc2cccc(Cl)c2)[nH]n1 9.22%
c1ccc2c(CCN3CCNC[C@H]3Cc3cccc4ccccc34)cccc2c1 5.45%
COc1cc(/C=N/O)cc(Br)c1OS(=O)(=O)c1ccc(C)cc1 2.32%
O=C1[C@H]2[C@@H](c3ccc(C(F)(F)F)cc3)N[C@]3(CCCN(Cc4ccc(Br)cc4)C3=O)[C@H]2C(=O)N1Cc1ccccc1 6.04%
CC(C)(C)c1ccc(C(=O)Nc2cc(Cl)c(Br)cc2C(=O)O)cc1 3.89%
CC(C)C(=O)Nc1cccc(NC(=S)NC(=O)C(c2ccccc2)c2ccccc2)c1 7.37%
